ChEMBL document CHEMBL1165997, “Sesquiterpenoids from Inula lineariifolia inhibit nitric oxide production” (J Nat Prod, 2010)

Key:
RAW264.7 [1] = assay: Inhibition of LPS-induced NO production in mouse RAW264.7 cells measured after 24 hrs; format: functional, cell-based
Outline: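 RAW264.7 cells, harvested from 100 mm dishes, were seeded at 2 × 10^5 cells/well. They were pretreated with a range of sample concentrations for 30 min, then incubated 24 h with or without LPS at 1 µg/mL. Nitrite in the culture supernatant was measured by the Griess reaction, and IC50 was reported.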

RAW264.7 [2] = assay: Cytotoxicity against mouse RAW264.7 cells at concentration required inhibit NO synthesis by MTT assay; format: cell-based

| IC50 (RAW264.7 [1]; Mus musculus, RAW264.7, 24 h) | IC50 (RAW264.7 [1]; raw264.7) | Structure (SMILES) | Activity (RAW264.7 [2]) |
| --- | --- | --- | --- |
| 13.1 µM | – | C=C1C(=O)O[C@@H]2C[C@H](C)C(CCC(C)=O)=C[C@H](O)[C@H]12 | Non-toxic |
| 13.3 µM | – | C=C1C(=O)O[C@H]2C=C(CCC(C)=O)[C@H](C)C[C@H](OC(=O)CC)[C@H]12 | Non-toxic |
| 26.2 µM | – | C=C1C(=O)O[C@H]2C[C@@H](C)[C@H]3[C@@H](OC(C)=O)C[C@@](C)(O)[C@@]34O[C@H]4[C@H]12 | Non-toxic |
| – | – | C=C1C[C@@H]2OC(=O)C(=C)[C@H]2C[C@@H]2[C@@H]1[C@@H](OC(C)=O)C[C@@]2(C)O (stereo in doubt; 5) | Non-toxic |
| – | 2.95 µM | C=C1C(=O)O[C@H]2C=C(C)[C@H]3[C@@H](OC(C)=O)C[C@@](C)(O)[C@@H]3C[C@H]12 (stereo in doubt; 9) [GAILLARDIN] | – |
| 28.7 µM | – | C=C1C(=O)O[C@H]2C=C(C)[C@@H]3CC[C@](C)(O)[C@@H]3C[C@H]12 [4-EPI-ISOINUVISCOLIDE] | Non-toxic |
| 22.8 µM | – | C[C@@H]1CC[C@@H]2[C@]3(O)[C@H]1CC[C@@]3(C)C[C@@]2(C)C(=O)O [BRITANLIN C] | Non-toxic |
| 12.9 µM | – | C[C@@H]1CC[C@H](O)[C@]2(O)CC[C@H](c3cc3=O)C[C@@]12C [INEARIIFOLIANONE] | Non-toxic |
| 0.1 µM | – | C=C1C(=O)O[C@H]2C[C@@H](C)[C@@H]3CC[C@H](O)[C@@]3(C)C[C@H]12 [PSEUDOGUAIANOLIDE] | Non-toxic |
| 9.15 µM | – | C=C1C(=O)O[C@@H]2C[C@H](C)C(CCC(C)=O)=CC[C@H]12 [TOMENTOSIN] | Non-toxic |
| 35.6 µM | – | C=C1C(=O)O[C@H]2C[C@H](C)[C@@H]3CC(=O)C(C)=C3C[C@H]12 [XERANTOLIDE] | Non-toxic |

| Structure (SMILES) | IC50 (RAW264.7 [1]; Mus musculus, RAW264.7, 24 h) | IC50 (RAW264.7 [1]; raw264.7) | Activity (RAW264.7 [2]) |
| --- | --- | --- | --- |
| C=C1C(=O)O[C@H]2C[C@@H](C)[C@@H]3[C@@H](OC(C)=O)C[C@H](O)[C@@]3(C)C[C@H]12 | 0.25 µM | – | Non-toxic |
| C=C1C(=O)O[C@H]2C[C@@H](C)[C@@H]3[C@@H](OC(C)=O)C[C@H](O)[C@@]3(C)[C@@H](OC(C)=O)[C@H]12 | 0.11 µM | – | Non-toxic |
| N=C(N)NN [PIMAGEDINE] | 2.7 µM | – | – |
